Assay outcomes (PubChem)
Shown are actives, neighbours in structure and some others; about 4.8% of the full set was active somewhere.
CSC inhib: cancer stem cell inhibition | cancer stem cell-like cells viability, luminescence | inhibition, % at 7.5 µM | 300,000 compounds, 1.1% hits; in the data active = inhibition above about 75%; inconclusive = no clear call, values can overlap the other calls; tested in HMLE shEcad cells
WT yeast gro inh: growth inhibition of WT yeast, mitochondrial fusion screen; mitochondrial fusion phenotypic screen, WT strain; inhibition, % at 10 µM; 190,000 compounds, 2.1% hits; AID 1362; in the data active = inhibition above about 58%; tested in S. cerevisiae
Efflux pump inh: blocks antifungal efflux pumps in multiplex yeast assay. S. cerevisiae Candida pump triplex, Nile Red efflux. inhibition, % at 10 µM. 330,000 compounds, 0.44% hits. AID 485275;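 active = plate passing quality check with inhibition over a set limit, or well fluorescence over plate mean plus 4 SD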;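 note: Nile Red retained in pooled yeast measured as flow cytometry median fluorescence; higher means more Nile Red kept so more efflux inhibition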
Mot1-301 SUMO: inhibitors of SUMOylation pathway: yeast Mot1-301 growth rescue | S. cerevisiae Mot1-301 growth rescue, ATP luminescence, 38.5C; percent above DMSO median, 100 means doubled | growth rescue, % at 18.8 µM | 320,000 compounds, 1% hits | AID 2716;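 active = every valid replicate shows activation above 250% relative to neutral control wells; inactive = the rest, any valid replicate at or below 250%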
Beta cell apopt: beta cell apoptosis inhibition; INS-1E cytokine-induced death, ATP luminescence, 48 h; percent of positive-control rescue, neutral wells zero; protection from apoptosis, % (no concentration beside the values); 300,000 compounds, 0.8% hits; AID 435005;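 active = Every replicate reaches about 75%, or at least half do and their mean reaches it too, limit read from the data; inconclusive = At least half of replicates reach the limit but their mean does not; inactive = Under half of replicates reach the limit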;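 note: higher means more ATP so stronger rescue from cytokine killing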
T cruzi repl: T. cruzi replication inhibition; AID 1885; inhibition, % (concentration not given with the values); T. cruzi beta-gal in NIH3T3, luminescence, 90 h; 300,000 compounds, 1.4% hits;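 active = mean inhibition across valid replicates above about 55%, limit read from the data; inconclusive = mean below that limit but half or more replicates reach it; inactive = mean below it, under half of replicates reach it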;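 note: signal also drops with host cell toxicity which is not excluded here; higher percent means less beta-gal luminescence so fewer parasites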
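Assay system: NIH/3T3 fibroblasts plus reporter T. cruzi. Amount: NIH/3T3 cells, 5,000 per well. Buffer or medium: DMEM, 2% fetal bovine serum. Doses: compound pinned at 50 nL/well, DMSO. Schedule: ≥90 h infection period, 3 h prior cell attachment. Signal: luminescent β-galactosidase signal after 60 min lysis. Read-out: parasite load inhibition, %.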
Large screens that a line does not name were inactive.

CCc1ccccc1N1C(=O)[C@@H]2Cc3ccccc3CN2C1=O	none (no result: WT yeast gro inh)
CC(C(=O)NC(=O)NC1CCCCC1)N1CCN(C(c2ccccc2)c2ccccc2)CC1 (stereo not given)	WT yeast gro inh 73 (no result: Mot1-301 SUMO)
COc1cccc(CN2CCNC(=O)C2CC(=O)NCc2cn3ccc(C)cc3n2)c1OC (stereo not given)	none (no result: WT yeast gro inh)
COc1cc(NCC(=O)Nc2cccc(S(=O)(=O)N3CCCCC3)c2)cc(OC)c1OC	none (no result: WT yeast gro inh, T cruzi repl)
CC(NCc1cc(Br)ccc1OCC(=O)NCc1ccccc1)c1ccccc1 (stereo not given)	T cruzi repl 60 (no result: CSC inhib, Mot1-301 SUMO)
Cc1ccccc1OCC(=O)Nc1ccccc1N1CCC(C)CC1	WT yeast gro inh 65 (no result: Beta cell apopt)
COc1cccc(CC2(CO)CCCN(Cc3[nH]c4ccc(C)cc4c3C)C2)c1 (stereo not given)	WT yeast gro inh 81
CN(Cc1ccccc1)CC1CCCN(CCc2ccccc2F)C1 (stereo not given)	none (no result: WT yeast gro inh)
CC(C)CNC(=O)COC(=O)c1cc(S(=O)(=O)N2CCCCC2)ccc1N1CCOCC1	Mot1-301 SUMO 277
CNc1c(NS(=O)(=O)c2ccc(CC(C)C)cc2)c(=O)oc2ccccc12	none (no result: WT yeast gro inh)
CCN(CC)S(=O)(=O)c1ccc(C(=O)NNC(=O)C2CCN(S(=O)(=O)c3ccc(Cl)cc3)CC2)cc1	none
CCOC(=O)c1c(C)oc2c1c(C(c1cccnc1)N1CCCCC1)c(O)c1ccccc12 (stereo not given)	WT yeast gro inh 71
CSc1nc(O)c(C(c2ccc(OC(C)C)cc2)c2c(O)nc(SC)[nH]c2=O)c(=O)[nH]1	none (no result: CSC inhib, WT yeast gro inh, Beta cell apopt)
NC(=O)C1c2ccccc2CSc2ccccc21 (stereo not given)	none
O=C(CN(Cc1ccco1)Cc1ccco1)Nc1cc(S(=O)(=O)N2CCCCC2)ccc1Cl	Beta cell apopt 101 (no result: CSC inhib, WT yeast gro inh, T cruzi repl)
Cc1ccc(S(=O)(=O)N2CCC(N3CCN(C)CC3)CC2)cc1Cl	none (no result: WT yeast gro inh)
CC(C)(C)n1nnnc1C(c1cccs1)N(Cc1ccc(Cl)cc1)CC1CCCO1 (stereo not given)	T cruzi repl 58
O=C(Nc1ccc(O)c(C(=O)O)c1)Oc1ccccc1	none (no result: WT yeast gro inh)
CCOC(=O)c1sc2ncnc(Nc3cccc(C(=O)O)c3)c2c1C	none (no result: WT yeast gro inh)
Cc1noc(/C=C/N(C)C)c1S(=O)(=O)N1CCCC(C(=O)NC2CCCCC2)C1 (stereo not given)	T cruzi repl 61.8
CCCNC(=O)c1ccc2c(=O)c(O)c(-c3cccc(Br)c3)[nH]c2c1	CSC inhib 125.0, Beta cell apopt 97.9 (no result: WT yeast gro inh)
COc1cc(NC(=O)COc2cc(O)c3c(c2)OC(C)(C)CC3=O)cc(OC)c1OC	Beta cell apopt 109.6 (no result: WT yeast gro inh)
O=C(NC(=S)Nc1ccc(CN2CCOCC2)cc1)c1ccc2c(c1)OCCO2	none (no result: WT yeast gro inh)
CCc1ccc(C(c2ccc(CC)cc2)C(Cl)Cl)cc1	none (no result: WT yeast gro inh, T cruzi repl)
Cc1c(C)c2cc(Cl)c(O)c(CN3CCCC(C)C3)c2oc1=O (stereo not given)	WT yeast gro inh 66
CSc1ccccc1NC(=O)COc1ccc(Cl)cc1Cl	none
COc1ccccc1NS(=O)(=O)c1cc(NC(=O)c2cccs2)ccc1N1CCCCC1	T cruzi repl 59
COc1cccc(CC2(CO)CCCN(Cc3ccc(-c4ccco4)cc3)C2)c1 (stereo not given)	T cruzi repl 58
Nc1ccccc1C(O)(Cc1ccccc1)c1ccccc1 (stereo not given)	none (no result: WT yeast gro inh)
COc1cc(C2CC(=O)Oc3cc4c(cc32)OCO4)cc(OC)c1OC (stereo not given)	none (no result: CSC inhib, WT yeast gro inh, Mot1-301 SUMO, Beta cell apopt, T cruzi repl)
Cc1ccc(S(=O)(=O)N(C)CC(=O)Oc2ccc(-c3nnco3)cc2)cc1	none (no result: WT yeast gro inh, Mot1-301 SUMO, Beta cell apopt)
CC1CCN(c2ncnc3c2cnn3Cc2ccc(Cl)cc2)CC1	WT yeast gro inh 63.1 (no result: T cruzi repl)
O=C(CSc1nc2ccccc2[nH]1)NC1CCCC1	none
COc1ccc(COc2cc(-c3cccc(OC)c3)nc3ccc(NC(C)=O)cc23)cc1	T cruzi repl 68
COc1ccc(CCn2c(=N)c(C(=O)NCC3CCCO3)cc3c(=O)n4cccc(C)c4nc32)cc1 (stereo not given)	T cruzi repl 57.8 (no result: WT yeast gro inh)
Cc1ccc(CNC(=O)CN(CCc2ccccc2)S(C)(=O)=O)cc1	none
CC(C)C(=O)Nc1ccc(C(=O)NNC(=O)CCCOc2ccc(Cl)cc2Cl)cc1	WT yeast gro inh 78.9
N#Cc1cc(Oc2cccc3cccnc23)c(-n2nnc3ccccc32)cc1C#N	T cruzi repl 57.3
CCOc1ccc(-c2cc(C(=O)NCCCn3ccnc3)c3cc(Br)ccc3n2)cc1	Beta cell apopt 108 (no result: WT yeast gro inh)
Cc1cccc(-c2nnc(NC(=O)c3ccc(Cl)cc3)o2)c1	CSC inhib 89
CCOC(=O)c1c(NC(=O)CN2CCCCC2)sc2c1CCN(C(=O)OCC)C2	CSC inhib inconclusive, T cruzi repl 60.4
Cc1ccc(NC(=O)C2CCCN(C(=O)c3ccc(Cl)cc3)C2)cc1S(=O)(=O)N1CCOCC1 (stereo not given)	T cruzi repl 62
COc1cccc(NC(=O)C(=S)NC2CCCCC2)c1	WT yeast gro inh 58.8 (no result: Mot1-301 SUMO)
CC(C)c1ccc(-c2cc(C(=O)N3N=C(C(F)F)CC3(O)C(F)F)c3ccccc3n2)cc1 (stereo not given)	CSC inhib 112.2, WT yeast gro inh 87.4, T cruzi repl 69.3
Cc1ccc(C(=O)NNC(=O)c2ccc(S(=O)(=O)N3CCCCC3)cc2)cc1	none (no result: WT yeast gro inh, T cruzi repl)
Brc1ccc(CSc2nccn2-c2ccccc2)cc1	none
Cc1ccc(S(=O)(=O)N2CCN(C(=O)COc3ccc(NC(=O)c4ccco4)cc3)CC2)cc1	CSC inhib 94
CCN(CC)CCCNC(=O)c1cc2c(Cl)nc3ccccc3c2s1	CSC inhib 77
CN1CCN(c2nc(-c3ccccc3)nc(-c3ccccc3)c2C#N)CC1	WT yeast gro inh 72.9
CCc1ccc(NC(=O)c2cnc(N3CCN(c4ccccn4)CC3)c3ccccc23)cc1	T cruzi repl 60.3
Cc1ccc2nc(SCC3CCCCO3)[nH]c2c1 (stereo not given)	none (no result: WT yeast gro inh)
O=C(CSCC(=O)N1CCN(c2ccccc2)CC1)Nc1nc(-c2ccc(Cl)s2)cs1	none
COC(=O)C(C)Sc1nc2c(c(=O)n(C)c(=O)n2C)n1CCC(C)C (stereo not given)	Mot1-301 SUMO 960.6
Cc1cccc(NC(=S)NC(C)(C)CC(C)(C)C)c1	WT yeast gro inh 68.5
O=S(=O)(c1ccc(F)cc1)c1nc(-c2ccccc2F)oc1N1CCCCC1	T cruzi repl 70.7
CCOCCCn1c(=N)c(C(=O)NCc2ccc3c(c2)OCO3)cc2c(=O)n3ccccc3nc21	T cruzi repl 59.5 (no result: CSC inhib, Efflux pump inh, Mot1-301 SUMO, Beta cell apopt)
Cc1nc2c(c(=O)c3ccccc3n2C)c(=O)n1C1CCCCCC1	none (no result: CSC inhib, WT yeast gro inh, Beta cell apopt)
COc1cc(C=O)cc(Cl)c1OC(=O)N1CCOCC1	none (no result: WT yeast gro inh)
CC(=O)Nc1ccc(S(=O)(=O)N2CCN=C2SCc2ccc([N+](=O)[O-])cc2)cc1	none (no result: WT yeast gro inh)
N/C(=N\OC(=O)COc1ccc2ccccc2c1Br)c1ccncc1	T cruzi repl 56 (no result: Mot1-301 SUMO)
CC(C)C(NC(=O)c1ccc(F)cc1)C(=O)N1CCOCC1 (stereo not given)	none (no result: CSC inhib, WT yeast gro inh, T cruzi repl)
O=C(COc1ccc(Cl)cc1)NCCSCc1cccc(Cl)c1	WT yeast gro inh 79.4 (no result: CSC inhib)
COC(=O)c1ccc(CNCC(O)COc2ccc(-c3ccccc3)cc2)cc1 (stereo not given)	none (no result: WT yeast gro inh)
O=C(NCCCn1ccnc1)c1sc2cccc(F)c2c1Cl	T cruzi repl 64 (no result: CSC inhib)
Cc1cc2c(Nc3ccccc3)ncnc2s1	none
CCOc1cccc(C(=O)Nc2ccc3oc(Cc4ccc(Cl)cc4)nc3c2)c1	WT yeast gro inh 59
